Laboratory results from PMC3313018 (Cancer Chemotherapy and Pharmacology, 2011).
“Also recorded” adds a separate entry of the source. Like-named read-outs stand apart in the source and are kept apart here. Marks after values point to notes of the source that are not given here.

How the values were obtained:
[1] = test system: patients with advanced renal cell carcinoma; conditions: cited from earlier work
[2] = test system: Japanese patients with advanced solid tumors; assay: Phase I safety and tolerability: DLTs and adverse events; format: in vivo; conditions: for DLTs / n/N, No. of patients with DLT/No. of patients at the dose level: Cycle 1
In short: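 Open-label, single-centre 3+3 escalation, 20 then 40 mg orally (single dose Day 1, then daily 5 days/week from Day 8). DLT window was the first 28-day cycle, counting drug-related Grade 4 neutropenia >5 days, febrile (>38.5°C) Grade 3–4 neutropenia, Grade 4 thrombocytopenia, and Grade 3–4 non-haematologic toxicity with exceptions. Adverse events graded by CTCAE v3.0 over all cycles. Dose intensity <75% excluded from DLT evaluation.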

[3] = Whole blood and plasma pharmacokinetics; format: in vivo, Japanese patients
In short: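 Cycle 1, oral 20 or 40 mg. Whole blood and plasma sampled predose and 0.5–168 h after the Day 1 dose, predose on Days 15, 18, 22 and 23, and predose to 24 h on Day 26; assayed by HPLC-MS/MS. Tmax, Cmax and Ctrough taken by inspection. […] Accumulation (Day 26/Day 1) from a linear mixed effects model on ln values.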

[4] = test system: metastatic or locally advanced solid tumors; assay: Antitumor activity by RECIST version 1.0; format: in vivo, Japanese patients
In short: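 Exploratory tumour assessment by RECIST v1.0 in refractory metastatic or locally advanced solid tumours. Oral 20 or 40 mg: single dose Day 1, washout ≥6 days, then once daily 5 days on/2 days off on Days 8–28 as inpatients. Later 21-day cycles at 5 days a week until progression or unacceptable toxicity.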

[5] = test system: non-Japanese patients with refractory or advanced solid cancer; conditions: cited from earlier work; for Maximum tolerated dose (MTD): non-Japanese patients ref 10–13
sarcoma = conditions: Phase III sarcoma maintenance study, P = 0.0001, stratified log-rank ref 24; cited from earlier work
mTOR = conditions: in vitro ref 8; cited from earlier work
human tumor cell lines = conditions: in vitro ref 8; cited from earlier work
[6] = All patients (n = 13), all cycles
[7] = all patients (n = 13), all cycles

CO[C@H]1C[C@@H]2CC[C@@H](C)[C@@](O)(O2)C(=O)C(=O)N2CCCC[C@H]2C(=O)O[C@H]([C@H](C)C[C@@H]2CC[C@@H](OCCO)[C@H](OC)C2)CC(=O)[C@H](C)/C=C(\C)[C@@H](O)[C@@H](OC)C(=O)[C@H](C)C[C@H](C)/C=C/C=C/C=C/1C [everolimus]
Incidence of pneumonitis ([1]; Japanese patients with advanced renal cell carcinoma ref 18): 27%
Incidence of pneumonitis, overall rate ([1]; patients with renal cell carcinoma overall ref 18): 11%

CO[C@H]1C[C@@H]2CC[C@@H](C)[C@@](O)(O2)C(=O)C(=O)N2CCCC[C@H]2C(=O)O[C@H]([C@H](C)C[C@@H]2CC[C@@H](OP(C)(C)=O)[C@H](OC)C2)CC(=O)[C@H](C)/C=C(\C)[C@@H](O)[C@@H](OC)C(=O)[C@H](C)C[C@H](C)/C=C/C=C/C=C/1C [ridaforolimus, Ridaforolimus]
Anorexia, drug-related adverse event, Grades 1–2, no. of patients ([2]; 20 mg (n = 7), all cycles): 2
Constipation, drug-related adverse event, Grades 1–2, no. of patients ([2]; 20 mg (n = 7), all cycles): 3
Fatigue, drug-related adverse event, Grades 1–2, no. of patients ([2]; 20 mg (n = 7), all cycles): 1
Hypercholesterolemia, drug-related adverse event, Grades 1–2, no. of patients ([2]; 20 mg (n = 7), all cycles): 3
Hyperglycemia, drug-related adverse event, Grades 1–2, no. of patients ([2]; 20 mg (n = 7), all cycles): 2
Hypertriglyceridemia, drug-related adverse event, Grades 1–2, no. of patients ([2]; 20 mg (n = 7), all cycles): 5
Hypoalbuminemia, drug-related adverse event, Grades 1–2, no. of patients ([2]; 20 mg (n = 7), all cycles): 2
Interstitial pneumonitis, drug-related adverse event, Grades 1–2, no. of patients ([2]; 20 mg (n = 7), all cycles): 1
Interstitial pneumonitis, drug-related adverse event, Grades 3–4, no. of patients ([2]; 20 mg (n = 7), all cycles): 0
Leukopenia, drug-related adverse event, Grades 1–2, no. of patients ([2]; 20 mg (n = 7), all cycles): 1
Leukopenia, drug-related adverse event, Grades 3–4, no. of patients ([2]; 20 mg (n = 7), all cycles): 1
Neutropenia, drug-related adverse event, Grades 1–2, no. of patients ([2]; 20 mg (n = 7), all cycles): 1
Neutropenia, drug-related adverse event, Grades 3–4, no. of patients ([2]; 20 mg (n = 7), all cycles): 2
Proteinuria, drug-related adverse event, Grades 1–2, no. of patients ([2]; 20 mg (n = 7), all cycles): 3
Stomatitis, drug-related adverse event, Grades 3–4, no. of patients ([2]; 20 mg (n = 7), all cycles): 1
Thrombocytopenia, drug-related adverse event, Grades 1–2, no. of patients ([2]; 20 mg (n = 7), all cycles): 2
Anemia, drug-related adverse event, Grades 1–2, no. of patients ([2]; 40 mg (n = 6), all cycles): 3
Anemia, drug-related adverse event, Grades 3–4, no. of patients ([2]; 40 mg (n = 6), all cycles): 3
Anorexia, drug-related adverse event, Grades 1–2, no. of patients ([2]; 40 mg (n = 6), all cycles): 2
Anorexia, drug-related adverse event, Grades 3–4, no. of patients ([2]; 40 mg (n = 6), all cycles): 1
Constipation, drug-related adverse event, Grades 1–2, no. of patients ([2]; 40 mg (n = 6), all cycles): 1
Fatigue, drug-related adverse event, Grades 1–2, no. of patients ([2]; 40 mg (n = 6), all cycles): 3
Hypercholesterolemia, drug-related adverse event, Grades 1–2, no. of patients ([2]; 40 mg (n = 6), all cycles): 3
Hyperglycemia, drug-related adverse event, Grades 1–2, no. of patients ([2]; 40 mg (n = 6), all cycles): 2
Hyperglycemia, drug-related adverse event, Grades 3–4, no. of patients ([2]; 40 mg (n = 6), all cycles): 1
Hypertriglyceridemia, drug-related adverse event, Grades 1–2, no. of patients ([2]; 40 mg (n = 6), all cycles): 4
Hypoalbuminemia, drug-related adverse event, Grades 1–2, no. of patients ([2]; 40 mg (n = 6), all cycles): 3
Interstitial pneumonitis, drug-related adverse event, Grades 1–2, no. of patients ([2]; 40 mg (n = 6), all cycles): 3
Interstitial pneumonitis, drug-related adverse event, Grades 3–4, no. of patients ([2]; 40 mg (n = 6), all cycles): 0
Leukopenia, drug-related adverse event, Grades 1–2, no. of patients ([2]; 40 mg (n = 6), all cycles): 2
Loss of body weight, drug-related adverse event, Grades 1–2, no. of patients ([2]; 40 mg (n = 6), all cycles): 4
Neutropenia, drug-related adverse event, Grades 1–2, no. of patients ([2]; 40 mg (n = 6), all cycles): 1
Proteinuria, drug-related adverse event, Grades 1–2, no. of patients ([2]; 40 mg (n = 6), all cycles): 3
Rash, drug-related adverse event, Grades 1–2, no. of patients ([2]; 40 mg (n = 6), all cycles): 2
Rash, drug-related adverse event, Grades 3–4, no. of patients ([2]; 40 mg (n = 6), all cycles): 1
Stomatitis, drug-related adverse event, Grades 1–2, no. of patients ([2]; 40 mg (n = 6), all cycles): 6
Thrombocytopenia, drug-related adverse event, Grades 1–2, no. of patients ([2]; 40 mg (n = 6), all cycles): 3
Median time until the onset of stomatitis ([2]; 13 patients): 11 days
Number of patients who discontinued treatment because of adverse events ([2]; 13 patients): Six patients
Number of patients with stomatitis ([2]; 13 patients enrolled): 13
Number of patients with grade 1 drug-induced interstitial pneumonitis ([2]; 13 patients, 20 and 40 mg): Four patients
Number of patients with dose-limiting toxicities ([2]; 20 and 40 mg, first cycle): Two patients
Anemia, drug-related adverse event, Grades 3–4, no. of patients [2, 6]: 4
Anorexia, drug-related adverse event, Grades 1–2, no. of patients [2, 6]: 4
Anorexia, drug-related adverse event, Grades 3–4, no. of patients [2, 6]: 1
Constipation, drug-related adverse event, Grades 1–2, no. of patients [2, 6]: 4
Fatigue, drug-related adverse event, Grades 1–2, no. of patients [2, 6]: 4
Hypercholesterolemia, drug-related adverse event, Grades 1–2, no. of patients [2, 6]: 6
Hyperglycemia, drug-related adverse event, Grades 1–2, no. of patients [2, 6]: 4
Hyperglycemia, drug-related adverse event, Grades 3–4, no. of patients [2, 6]: 1
Hypertriglyceridemia, drug-related adverse event, Grades 1–2, no. of patients [2, 6]: 9
Hypoalbuminemia, drug-related adverse event, Grades 1–2, no. of patients [2, 6]: 5
Interstitial pneumonitis, drug-related adverse event, Grades 1–2, no. of patients [2, 6]: 4
Interstitial pneumonitis, drug-related adverse event, Grades 3–4, no. of patients [2, 6]: 0
Leukopenia, drug-related adverse event, Grades 1–2, no. of patients [2, 6]: 3
Leukopenia, drug-related adverse event, Grades 3–4, no. of patients [2, 6]: 1
Loss of body weight, drug-related adverse event, Grades 1–2, no. of patients [2, 6]: 4
Neutropenia, drug-related adverse event, Grades 1–2, no. of patients [2, 6]: 2
Neutropenia, drug-related adverse event, Grades 3–4, no. of patients [2, 6]: 2
Proteinuria, drug-related adverse event, Grades 1–2, no. of patients [2, 6]: 6
Rash, drug-related adverse event, Grades 3–4, no. of patients [2, 6]: 1
Stomatitis, drug-related adverse event, Grades 3–4, no. of patients [2, 6]: 1
Thrombocytopenia, drug-related adverse event, Grades 1–2, no. of patients [2, 6]: 5
Time to onset of DLT ([2]; Grade 3 anorexia, 40 mg): 23 days
Time to onset of DLT ([2]; Grade 3 stomatitis, 20 mg): 8 days
Time to onset of DLT ([2]; Grade 3 vomiting, 40 mg): 23 days
DLTs ([2]; Level 1, 20 mg): Grade 3 stomatitis
n/N, No. of patients with DLT/No. of patients at the dose level ([2]; Level 1, 20 mg): 1/6^b
DLTs ([2]; Level 2, 40 mg): Grade 3 anorexia; also recorded: Grade 3 vomiting
n/N, No. of patients with DLT/No. of patients at the dose level ([2]; Level 2, 40 mg): 1/6
Incidence of hypercholesterolemia related to treatment [2, 7]: 46.2%
Incidence of hypertriglyceridemia related to treatment [2, 7]: 69.2%
Incidence of leucopenia [2, 7]: 30.8%
Incidence of neutropenia [2, 7]: 30.8%
Incidence of proteinuria related to treatment [2, 7]: 46.2%
Incidence of skin rash related to treatment [2, 7]: 61.5%
Incidence of stomatitis related to treatment [2, 7]: 100%
Incidence of thrombocytopenia [2, 7]: 38.5%
Patients requiring a dose reduction ([2]; dose level 2 (40 mg)): None
Interstitial pneumonitis among patients with other cancer types ([2]; eight patients with other cancer types): three cases occurred among eight patients
Interstitial pneumonitis among NSCLC patients ([2]; five patients with NSCLC): one of these five NSCLC patients
Time of occurrence of interstitial pneumonitis after the start of treatment ([2]; four patients): 2–5 months
Tolerability, in words ([2]; oral, once daily 5 days a week): well tolerated up to a dose of 40 mg
Time whole blood concentration was below the quantitation limit (<0.2 ng/mL) ([3]; Day 1, after administration of 20 mg): 2 to 4 h
Time whole blood concentration was below the quantitation limit (<0.2 ng/mL) ([3]; Day 1, after administration of 40 mg): 1 to 2 h
Time for mean whole blood C trough to reach steady state ([3]; once daily, 5 days a week): about 1 week
Blood-to-plasma ratio, in words ([3]; plasma vs whole blood concentration): high blood-to-plasma ratio
Accumulation from Day 1 to Day 26 (AUC0–24 h, C max, C trough), in words ([3]; whole blood): moderate accumulation
Accumulation ratio (Day 26/Day 1) AUC0–24 h, geometric mean ratio (90% confidence interval) ([3]; whole blood, 20 mg): 1.51 (1.14, 2.01)
Accumulation ratio (Day 26/Day 1) C max, geometric mean ratio (90% confidence interval) ([3]; whole blood, 20 mg): 1.37 (0.959, 1.97)
Accumulation ratio (Day 26/Day 1) C trough, geometric mean ratio (90% confidence interval) ([3]; whole blood, 20 mg): 2.02 (1.61, 2.52)
Accumulation ratio (Day 26/Day 1) AUC0–24 h, geometric mean ratio (90% confidence interval) ([3]; whole blood, 40 mg): 1.44 (1.05, 1.99)
Accumulation ratio (Day 26/Day 1) C max, geometric mean ratio (90% confidence interval) ([3]; whole blood, 40 mg): 1.01 (0.674, 1.50)
Accumulation ratio (Day 26/Day 1) C trough, geometric mean ratio (90% confidence interval) ([3]; whole blood, 40 mg): 1.76 (1.37, 2.25)
Lag time for systemic absorption ([3]; whole blood, Day 1, 20 and 40 mg): 1 to 4 h
Time at which C max was reached ([3]; whole blood, Days 1 and 26): approximately 4 h
Number of patients achieving a partial response ([4]; 13 patients, NSCLC and angiosarcoma): Two patients
Number of patients with stable disease for ≥16 weeks ([4]; 13 patients, one thymic cancer, four soft tissue sarcomas): five patients
Duration of stable disease ([4]; Patient 1, Osteosarcoma, 20 mg): 3.7 weeks
Duration of stable disease ([4]; Patient 3, Thymic cancer, 20 mg): 16.3 weeks
Duration of stable disease ([4]; Patient 5, Liposarcoma, 20 mg): 16.1 weeks
Duration of stable disease ([4]; Patient 6, NSCLC (adenocarcinoma), 20 mg): 4.0 weeks
Duration of stable disease ([4]; Patient 7, NSCLC (adenocarcinoma), 20 mg): 4.0 weeks
Duration of stable disease ([4]; Patient 8, Osteosarcoma, 40 mg): 4.0 weeks
Duration of stable disease ([4]; Patient 9, Liposarcoma, 40 mg): 17.3 weeks
Duration of stable disease ([4]; Patient 10, Leiomyosarcoma, 40 mg): 16.3 weeks
Duration of stable disease ([4]; Patient 11, Leiomyosarcoma, 40 mg): 17.1 weeks
Longest tumor diameter on CT ([4]; Patient 13, Day 28, baseline 42 mm): 21 mm
Time until the response ([4]; both patients with partial response): 28 days
DLTs ([5]; 40 mg daily, five times a week, non-Japanese patients ref 17): stomatitis and fatigue
Maximum tolerated dose (MTD) ([5]; daily regimen): 10 mg
Maximum tolerated dose (MTD) ([5]; once daily, five-times-a-week regimen): 40 mg
Hazard ratio for progression-free survival vs placebo (sarcoma): 0.72
Effect on mTOR activity, in words (mTOR): inhibited mTOR activity
Antiproliferative activity, in words (human tumor cell lines): antiproliferative activity against a broad range of human tumor cell lines
